Among the data in ChEMBL document CHEMBL3425481, “Design, synthesis and anticancer activity of matrine-1H-1,2,3-triazole-chalcone conjugates” (Bioorg Med Chem Lett, 2015) are inhibition in vivo, IC50 and Activity values, retold here.

Assay [1] deals with A549. Nature of the assay: Antitumor activity against human A549 cells xenografted in Balb/ca-nu mouse assessed as tumor growth inhibition at 2.5 mg/kg, iv dosed every 3 days for total of 7 dosing rounds measured on day 10 after treatment. The assay is classed as functional. The following applies: read-out: TGI. The gist of the method: (§1)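 A549 xenograft in mice, dosed by tail vein injection every 3 days; vehicle saline plus 0.2% Tween 80. n = 8 per treatment group, 6 in the vehicle group. Mean ± SE.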
A general note: Xenograft models place foreign cells or tissue in a host animal.

The subject of a further assay is MCF7. In words: Antiproliferative activity against human MCF7 cells assessed as inhibition of cell proliferation incubated for 48 hrs by CCK8 assay. The following applies: MCF7, 48 h. The assay is classed as functional, cell-based. The gist of the method:
(§2)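 Human A549 lung, Hela cervical, Bel-7402 hepatocellular and MCF-7 breast cancer cells, plus mouse embryo fibroblast NIH3T3, tested for anti-proliferative activity by CCK-8 assay. For the matrine combination tests, the chalcone and matrine were used at a 1:1 molar ratio; values given as IC50.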

Assay [2] relates to A549. Nature of the assay: Antitumor activity against human A549 cells xenografted in Balb/ca-nu mouse assessed as tumor growth inhibition at 2.5 mg/kg, iv dosed every 3 days for total of 7 dosing rounds measured on day 18 after treatment. The assay is classed as functional. The following applies: read-out: TGI. The gist of the method: as §1
Assay [3] deals with A549. Nature of the assay: Induction of apoptosis in human A549 cells assessed as viable cells level at IC50 incubated for 24 hrs by Annexin V-FITC/propidium iodide double staining based flow cytometry (reference value: 99.7%). The assay is classed as functional. On the technique in general: Flow cytometry measures light scatter and fluorescence of single cells or particles in a stream.

In assay [4] the test system is A549. Nature of the assay: Antitumor activity against human A549 cells xenografted in Balb/ca-nu mouse assessed as tumor growth inhibition at 2.5 mg/kg, iv dosed every 3 days for total of 7 dosing rounds measured on day 20 after treatment. The assay is classed as functional. The following applies: read-out: TGI. A digest of the protocol:
as §1

Assay [5] relates to A549. Nature of the assay: Induction of apoptosis in human A549 cells assessed as late apoptosis cells level at IC50 incubated for 24 hrs by Annexin V-FITC/propidium iodide double staining based flow cytometry (reference value: 0.127%). The class given is functional.
Assay [6] deals with A549. In words: Induction of apoptosis in human A549 cells assessed as late apoptosis cells level at 0.5 times antiproliferative IC50 incubated for 24 hrs by Annexin V-FITC/propidium iodide double staining based flow cytometry (reference value: 0.127%). The class given is functional.
Assay [7] is described as follows: Antiproliferative activity against mouse NIH/3T3 cells assessed as inhibition of cell proliferation incubated for 48 hrs by CCK8 assay. The following applies: NIH3T3, 48 h. The assay is classed as cell-based. The gist of the method: as §2
Assay [8] relates to A549. In words: Antitumor activity against human A549 cells xenografted in Balb/ca-nu mouse assessed as tumor growth inhibition at 5 mg/kg, iv dosed every 3 days for total of 7 dosing rounds measured on day 20 after treatment. The class given is functional. The following applies: read-out: TGI. The gist of the method: as §1

What is called IC50 is the concentration that gives 50% inhibition. Turning to `O=C(/C=C/c1cccc(Cl)c1)c1ccc(OCc2cn([C@H]3CC(=O)N4C[C@@H]5CCCN6CCC[C@@H]([C@H]56)[C@H]4C3)nn2)cc1O`, the inhibition in vivo at 2.5 mg/kg is 5.4% with A549 [1], 38.8% in the assay on A549 [2] and 43.9% in the assay on A549 [4]. The results for the IC50 (in the assay on MCF7; in assay [7]) were 6.25 µM and 39.2 µM, respectively. The Activity in the assay with A549 [3] was determined as 47.7%; with A549 [5] it was 16.2%; with A549 [6], 16.3%. The inhibition in vivo at 5 mg/kg in the assay with A549 [8] was 64.8%.
